One may read the IC50 as the concentration that inhibits the measured activity by half. A higher IC50 goes with lower potency.

Assay [1] deals with RT-112. In words: CellTiter-Glo ATP cell viability assay, RT-112. In kind it is cell-based, human. Conditions: RT-112, 72 h of HDAC8 inhibitor treatment. In short, it runs like this:
(§1)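 UCCs kept in DMEM GlutaMAX-I plus 10% FCS at 37°C, 5% CO2. Cells seeded in 96-well plates and grown 24 h, then given one treatment at the indicated inhibitor concentrations (10 mM DMSO stock) or DMSO for 72 h. Viable cells read as total cellular ATP by CellTiter-Glo luminescence. IC50 and dose-response curves fitted by non-linear regression.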
On the technique in general: In ATP-based viability assays light output follows the ATP content of the culture.

In assay [2] the test system is VM-CUB1. In words: CellTiter-Glo ATP cell viability assay, VM-CUB1. The assay is classed as cell-based, human. Conditions: VM-CUB1, 72 h of HDAC8 inhibitor treatment. In short, it runs like this: as §1
In assay [3] the test system is SW-1710. The experiment in a line: CellTiter-Glo ATP cell viability assay, SW-1710. In kind it is cell-based, human. The following applies: SW-1710, 72 h of HDAC8 inhibitor treatment. In short, it runs like this: as §1
The test system of assay [4] is UM-UC-3. In words: CellTiter-Glo ATP cell viability assay, UM-UC-3. The assay is classed as cell-based, human. The following applies: UM-UC-3, 72 h of HDAC8 inhibitor treatment. In short, it runs like this:
as §1

Assay [5] concerns 639-V. In words: CellTiter-Glo ATP cell viability assay, 639-V. The assay is classed as cell-based, human. The following applies: 72 h of HDAC8 inhibitor treatment. In short, it runs like this: as §1
For assay [6], the system named is VM-CUB1. The experiment in a line: Colony forming assay, VM-CUB1. Conditions: VM-CUB1, 72 h treatment at IC50 concentrations. The assay is classed as cell-based, human. In short, it runs like this:
(§2)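 After a single 72 h inhibitor or DMSO treatment, cells were replated at 500 to 1,000 cells per well in 6-well plates and grown 10 days. Then PBS-washed, fixed briefly in 50% methanol and 10 min in 100% methanol, and Giemsa-stained. Colony number and size measured by image analysis against the DMSO control.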

The subject of assay [7] is Normal Uroepithelial Control. In words: CellTiter-Glo ATP cell viability assay, normal uroepithelial control. In kind it is cell-based, human. The following applies: 72 h of HDAC8 inhibitor treatment. Summed up:
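Normal urothelial cells isolated from ureters after nephrectomy, grown in keratinocyte serum-free medium with 0.25 ng/ml EGF and 12.5 μg/ml bovine pituitary extract. Seeded in 96-well plates for 24 h, then treated once with the indicated inhibitor concentrations (10 mM DMSO stock) or DMSO for 72 h. Read by CellTiter-Glo total-ATP luminescence. IC50 from non-linear regression.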

A further assay deals with p21. The experiment in a line: Western blot of p21 in UCCs. The assay is classed as cell-based, human.
Assay [8] deals with UM-UC-3. In words: Wound healing migration assay, UM-UC-3. The assay is classed as cell-based, human. The following applies: UM-UC-3, IC50 concentrations, especially after 6 - 12 h.
The subject of assay [9] is RT-112. In words: Colony forming assay, RT-112. The assay is classed as cell-based, human. Conditions: RT-112, 72 h treatment at IC50 concentrations. Summed up:
as §2

Assay [10] concerns VM-CUB1. In words: Wound healing migration assay, VM-CUB1. The assay is classed as cell-based, human. The following applies: VM-CUB1, IC50 concentrations, especially after 6 - 12 h.
In assay [11] the test system is SW-1710. In words: Colony forming assay, SW-1710. The assay is classed as cell-based, human. The following applies: SW-1710, 72 h treatment at IC50 concentrations. In short, it runs like this:
as §2

Assay [12] concerns thymidylate synthase (TS). In words: Western blot of thymidylate synthase in UCCs. Conditions: inhibitor IC50, 72 h. In kind it is cell-based, human. (In general: In western blotting, separated proteins are transferred to a membrane and probed.)
The test system of the next assay is acetylated α-tubulin. The experiment in a line: Western blot of acetylated α-tubulin in UCCs. In kind it is cell-based, human. Conditions: all cell lines, inhibitor IC50, 72 h.
For assay [13], the system named is UM-UC-3. The experiment in a line: Colony forming assay, UM-UC-3. Conditions: UM-UC-3, 72 h treatment at IC50 concentrations. In kind it is cell-based, human. In short, it runs like this: as §2
The subject of assay [14] is urothelial cancer cell lines (UCCs). The experiment in a line: CellTiter-Glo ATP cell viability assay, urothelial cancer cell line panel. The assay is classed as cell-based, human. Conditions: 72 h inhibitor treatment. In short, it runs like this:
as §1

The subject of a further assay is HDAC6. The following applies: in vitro; cited from earlier work.
Assay [15] has as its system urothelial cancer cell lines (UCCs). In words: Cell cycle analysis by flow cytometry. The assay is classed as cell-based, human. Conditions: for G1-fraction / G2/M-arrest: VM-CUB1, SW-1710, 639-V and UM-UC-3 cells, inhibitor IC50, 72 h; for sub-G1 fraction: VM-CUB1 and SW-1710, inhibitor IC50, 72 h. Summed up:
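UCCs grown in DMEM GlutaMAX-I with 10% FCS at 37°C and 5% CO2. One inhibitor dose was given 24 h after seeding (10 mM DMSO stock), with DMSO as solvent control and the pan-HDAC inhibitor SAHA (2.5 μM). After 72 h, attached and floating cells were stained in PI buffer (50 μg/ml PI, 0.1% sodium citrate, 0.1% Triton X-100) and run on flow cytometry. Sub-G1 counted as apoptotic.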
Background: Flow cytometry measures light scatter and fluorescence of single cells or particles in a stream.

The subject of a further assay is HDAC1, HDAC2 and HDAC3. The experiment in a line: Expression of other class I HDACs. The assay is classed as cell-based, human. Conditions: SW-1710 and VM-CUB1 cells, inhibitor IC50, 72 h, western blot.
For assay [16], the system named is 639-V. The experiment in a line: Colony forming assay, 639-V. The assay is classed as cell-based, human. Conditions: 72 h treatment at IC50 concentrations. In short, it runs like this:
as §2

Assay [17] deals with acetylated histone H3 and H4. In words: Western blot of histone H3 and H4 acetylation. The assay is classed as cell-based, human. Conditions: for H4 acetylation: 639-V, inhibitor IC50, 72 h. Summed up: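 Histone acetylation checked after 72 h inhibitor or DMSO treatment. 1 μg of each sample run on 15% SDS-PAGE and transferred to PVDF. Probed for acetylated H3 (1:2,000), total H3 (1:1,000), acetylated H4 (1:1,000) and total H4 (1:500). Blocking in 5% milk/TBST, primary 1 h at room temperature or overnight at 4°C, HRP-conjugated secondaries.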

A further assay has as its system PARP. The experiment in a line: Western blot of PARP cleavage in UCCs. In kind it is cell-based, human. Conditions: SW-1710, inhibitor IC50, 72 h.
[18] abbreviates: SW-1710 and 639-V, inhibitor IC50, 72 h.
The mark [19] stands for this setting: VM-CUB1, SW-1710 and UM-UC-3 cells.

Consider `O=C(NO)c1cccc2ccccc12` [Compound 2, 1-napthohydroxamic acid, reference compound], for which the 50% inhibitory concentration (IC50) was not below 50 µM in the assay with RT-112 [1]; more than 50 µM in the assay on RT-112 [1] (listed as c2); not below 50 µM with VM-CUB1 [2]; not below 50 µM with SW-1710 [3]; not below 50 µM in the assay with UM-UC-3 [4]; not below 50 µM in the assay with 639-V [5]. The same molecule returned a half-maximal inhibitory concentration (IC50) in assay [7] not below 50 µM. For the same molecule, the clonogenic growth entry in the assay with VM-CUB1 [6] was “inhibited clonogenicity”.

Consider `O=C(/C=C/Cc1cccc2ccccc12)NO` [Compound 5, δ-naphtyl-trans 2-butenoil hydroxamic acid], for which the concentration for half-maximal inhibition (IC50) with RT-112 [1] is 9.7 µM; in the assay with RT-112 [1] (listed as c5), approximately 9.7 µM; in the assay on VM-CUB1 [2], 18.7 µM; in the assay with SW-1710 [3], 20.8 µM; in the assay with UM-UC-3 [4] it was 18.9 µM; with 639-V [5], 12.6 µM. Inhibition in assay [7] was half-maximal at 24.2 µM (IC50). Besides, the p21 expression result in the assay with p21 (setting [18]) is given as “decreased”. Further, the “wound healing (relative scratch size) vs DMSO control” value in the assay on UM-UC-3 [8] and in the assay with VM-CUB1 [10] was “clear difference” throughout. Moreover, the clonogenic growth entry in the assay with RT-112 [9] was “moderate reduction of colony numbers”; in the assay on SW-1710 [11] it was “no effect”; with UM-UC-3 [13] it was “moderate reduction of colony numbers”; in the assay on 639-V [16] it was “moderate reduction of colony numbers”; with VM-CUB1 [6], “completely abolished”. Further, the “expression of thymidylate synthase (TS)” value is “No effects” in assay [12] (639-V and RT-112 cells); “weakly reduced” in assay [12] (setting [19]). Besides, the “acetylated α-tubulin” value in the assay on acetylated α-tubulin (listed as c5) was “strong increase”. The “viability of all UCCs” value in assay [14] is “significantly reduced”. Besides, the “inhibition of HDAC6” value with HDAC6 was “do not inhibit HDAC6 efficiently”. Moreover, the G1-fraction result in assay [15] was “significant decrease”. In addition, the G2/M-arrest entry in assay [15] is recorded as “indications of a G2/M-arrest”. The sub-G1 fraction result in [15] is reported as “significant increase”. The “protein expression of HDAC1 and HDAC2/3” value with HDAC1, HDAC2 and HDAC3 is given as “slightly reduced”. Moreover, the H4 acetylation result in assay [17] is listed as “slight increase”.

As to `O=C(NO)c1ccc(-c2cccc3ccccc23)cc1` [Compound 6, 4-naphtyl-benzoil hydroxamic acid], the IC50 in the assay on RT-112 [1] is 9.1 µM; in the assay with RT-112 [1] (listed as c6) it was approximately 9.1 µM; in the assay on VM-CUB1 [2], 16 µM; with SW-1710 [3] it was 18.8 µM; in the assay with UM-UC-3 [4], 18.2 µM; with 639-V [5] it was 18.6 µM. This molecule showed a half-inhibitory concentration (IC50) in assay [7] of 10.2 µM. Also, the p21 expression result is “decreased” in the assay with p21 (setting [18]) and “decreased” in the assay on p21 (UM-UC-3, inhibitor IC50, 72 h). Moreover, the “wound healing (relative scratch size) vs DMSO control” value in the assay with UM-UC-3 [8] and with VM-CUB1 [10] was “clear difference” in each case. The clonogenic growth result in the assay with RT-112 [9] is given as “active”; in the assay with SW-1710 [11], “active”; in the assay with UM-UC-3 [13] it was “most efficient”; with 639-V [16], “most efficient”; in the assay on VM-CUB1 [6], “most efficient”. Moreover, the “expression of thymidylate synthase (TS)” value in assay [12] (639-V and RT-112 cells) is “No effects”; in [12] (setting [19]), “weakly reduced”. In the assay with acetylated α-tubulin (listed as c6), the “acetylated α-tubulin” value is reported as “strong increase”. Further, the “viability of all UCCs” value in [14] is listed as “significantly reduced”. For the same molecule, the “inhibition of HDAC6” value with HDAC6 is reported as “do not inhibit HDAC6 efficiently”. Moreover, the G1-fraction result in [15] is “significant decrease”. Moreover, in assay [15], the G2/M-arrest result is reported as “indications of a G2/M-arrest”. Moreover, the sub-G1 fraction result in assay [15] is reported as “significant increase”. Further, in the assay with HDAC1, HDAC2 and HDAC3, the “protein expression of HDAC1 and HDAC2/3” value is “slightly reduced”. In addition, in assay [17], the H4 acetylation result is reported as “slight increase”. Besides, the “cleavage of PARP” value in the assay with PARP is “Increased cleavage of PARP”.

Consider `O=C(CCCCCCC(=O)Nc1ccccc1)NO` [SAHA, suberoylanilide hydroxamic acid, reference compound], for which the “histone H3 or H4 acetylation” value in assay [17] (SAHA control) is recorded as “led to a change”.
